This is an account of results in ChEMBL document CHEMBL1154981, “Chemical constituents from the leaves and stems of Schisandra rubriflora” (J Nat Prod, 2010).

The test system of one data set is HepG2. Nature of the data set: Cytotoxicity against human HepG2 cells after 48 hrs by SRB assay. It counts as functional, cell-based. As to conditions: HepG2, 48 h.
Data set [1] can be described thus: Selectivity index, ratio of antiviral activity against HIV1-infected human C8166 cells over cytotoxicity against human C8166 cells. It counts as toxicity, cell-based. Particulars: uninfected and HIV-1-infected, read-out: Selectivity Index.
For data set [2], the system named is Human immunodeficiency virus 1. Put plainly: Antiviral activity against HIV1-infected human C8166 cells. Particulars: Human immunodeficiency virus 1, C8166. The format is functional, organism-based. A digest of the protocol: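 Protection of C8166 cells from HIV-1 cytopathic effects, read as EC50. Run alongside the cytotoxicity measurement, with AZT as positive control.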

The subject of the next data set is K562. Put plainly: Cytotoxicity against human K562 cells after 48 hrs by SRB assay. It counts as functional, cell-based. Particulars: K562, 48 h. A general note: The SRB assay estimates cell density from bound dye.
Data set [3] can be described thus: Cytotoxicity against human C8166 cells by MTT assay. The format is cell-based. A digest of the protocol:
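Uninfected C8166 cells scored for viability by MTT, giving CC50. Run in parallel with the HIV-1 cytopathic-effect assay, with AZT as reference.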
A general note: Tetrazolium assays rely on reduction of a dye to a coloured formazan, in cell work by metabolically active cells.

≈ marks a conversion by molar mass, not a printed value.

For `C[C@@H]1C(=O)O[C@H]2[C@@H]1O[C@]13O[C@@]4(CC[C@]5(C)C(=O)[C@](C)(O)[C@@]2(O)[C@H]15)C[C@]12OC(=O)C[C@H]1OC(C)(C)[C@@H]2[C@@H](O)C[C@H]4C3=O` [SCHIRUBRIDILACTONE A], the IC50 with HepG2 and with K562 was more than 5 µg/mL in each case. For the same compound, the selectivity ratio in data set [1] amounted to 5.1. Besides, it took 30.1 µg/mL (≈ 52.2 µM) to reach a half-maximal effect in data set [2] (EC50).

Consider `C/C(=C/[C@H]1O[C@]23O[C@@]4(CC[C@]5(C)C(=O)[C@](C)(O)[C@H]1[C@H]25)C[C@]12OC(=O)C[C@H]1OC(C)(C)[C@@H]2CC=C4C3=O)C(=O)O` [SCHIRUBRIDILACTONE B], for which the concentration for half-maximal inhibition (IC50) in the data set with HepG2 and in the data set with K562 was more than 5 µg/mL throughout. Also, the selectivity ratio in data set [1] came out at 9. The compound also yielded an EC50 in data set [2] of 15.2 µg/mL (≈ 28 µM).

Regarding `C[C@@H]1C(=O)[C@@]2(C)CC[C@]34C[C@]56OC(=O)C[C@H]5O[C@@](C)(CO)[C@@H]6CC[C@@]3(O)C(=O)[C@@]3(O[C@]5(C[C@H](C)C(=O)O5)[C@@H]1[C@H]32)O4` [SCHIRUBRIDILACTONE C], the selectivity ratio in data set [1] was determined as 8.7. This compound yielded an EC50 in data set [2] of 14.3 µg/mL (≈ 25.5 µM).

On to `C[C@@H]1C(=O)O[C@H]2[C@@H]1O[C@]13O[C@@]4(CC[C@]5(C)C(=O)[C@@H](C)[C@H]2[C@H]15)C[C@]12OC(=O)C[C@H]1OC(C)(C)[C@@H]2C[C@@H]1O[C@@]14C3=O` [SCHIRUBRIDILACTONE D], for which the IC50 in the data set with HepG2 and with K562 was more than 5 µg/mL each time. The selectivity ratio in data set [1] worked out at 2.2. Further, the midpoint of the response in data set [2], the EC50, lay at 80.8 µg/mL (≈ 149 µM).

Take `CC1(C)O[C@@H]2CC(=O)O[C@@]23C[C@]24CC[C@]5(C)C(=O)[C@](C)(O)[C@]6(O)[C@H]7OC(=O)[C@](C)(O)[C@H]7O[C@@](O2)(C(=O)C4=CC[C@@H]13)[C@@H]65` [SCHIRUBRIDILACTONE E]: the IC50 with HepG2 and with K562 was more than 5 µg/mL each time. Besides, the selectivity ratio in data set [1] amounted to 3.1. The compound also gave an EC50 in data set [2] of 66.8 µg/mL (≈ 116 µM).

On to `CC1=C[C@H]([C@H]2O[C@]34C(=CC[C@@H]3[C@@H]2C)[C@@H]2[C@H](O)C[C@H]3C(C)(C)O[C@@H]5CC(=O)O[C@@]53C[C@@]2(O)C[C@@H]4O)OC1=O` [SCHIRUBRIDILACTONE F], for which the half-maximal inhibitory concentration (IC50) in the data set on HepG2 and with K562 was more than 5 µg/mL throughout. Moreover, the selectivity ratio in data set [1] was determined as 3.5. In data set [2], this compound returned an EC50 of 50.1 µg/mL (≈ 97 µM).

`Cc1cn([C@H]2C[C@H](N=[N+]=[N-])[C@@H](CO)O2)c(=O)[nH]c1=O` [ZIDOVUDINE] returned a CC50 in data set [3] of more than 200 µg/mL.

Usually IC50 stands for the midpoint of a concentration-inhibition curve. Low values mean inhibition by little substance, high ones a need for much substance. The term EC50 denotes the concentration at which the effect is half-maximal. The low end stands for greater potency, the high end for weaker potency. What is called CC50 is the concentration giving 50% cytotoxicity.
